pIC50: −log10 of the molar value. *1 amine or outer side, *2 acyl side, *3 side chain or, on linkers, in order; H or OH if unused. Where a SMILES comes first, the peptide text is derived from it. Bridges are numbered along the chain shown (N, C = ends). [ ]: non-standard residue; d: D form. Cys(O)(CH2CO) = O=C([C@H](C[S+]([O-])CC(=O)[*:3])N[*:1])[*:2]
Experiments:
Format in all cases: protein-complex assay
[1] = target: T1, Integrin alpha-IIb/beta-3 (Homo sapiens, UniProt P05106+P08514); assay: The compound was tested for the inhibition of fibrinogen receptor
In short: (§1)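 Solid-phase ELISA: human fibrinogen (10 µg/mL) coated, BSA-blocked; samples plus purified human platelet GPIIbIIIa (40 µg/mL) incubated 1 h at room temperature. Bound receptor detected with anti-GPIIbIIIa antibody AP3 (1 µg/mL, 1 h), then goat anti-mouse HRP (1 h); OPD/H2O2 at pH 5, stopped with H2SO4, absorbance 492-405 nm. IC50 from four-parameter fit; n ≥ 3.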

[2] = target: T1, Integrin alpha-IIb/beta-3; assay: Inhibition of Fibrinogen binding to Fibrinogen receptor; in short: as §1
[3] = target: T1, Integrin alpha-IIb/beta-3; assay: Inhibition of Fibrinogen receptor; in short: as §1

T1 sequence (P05106 27-788 limits assumed): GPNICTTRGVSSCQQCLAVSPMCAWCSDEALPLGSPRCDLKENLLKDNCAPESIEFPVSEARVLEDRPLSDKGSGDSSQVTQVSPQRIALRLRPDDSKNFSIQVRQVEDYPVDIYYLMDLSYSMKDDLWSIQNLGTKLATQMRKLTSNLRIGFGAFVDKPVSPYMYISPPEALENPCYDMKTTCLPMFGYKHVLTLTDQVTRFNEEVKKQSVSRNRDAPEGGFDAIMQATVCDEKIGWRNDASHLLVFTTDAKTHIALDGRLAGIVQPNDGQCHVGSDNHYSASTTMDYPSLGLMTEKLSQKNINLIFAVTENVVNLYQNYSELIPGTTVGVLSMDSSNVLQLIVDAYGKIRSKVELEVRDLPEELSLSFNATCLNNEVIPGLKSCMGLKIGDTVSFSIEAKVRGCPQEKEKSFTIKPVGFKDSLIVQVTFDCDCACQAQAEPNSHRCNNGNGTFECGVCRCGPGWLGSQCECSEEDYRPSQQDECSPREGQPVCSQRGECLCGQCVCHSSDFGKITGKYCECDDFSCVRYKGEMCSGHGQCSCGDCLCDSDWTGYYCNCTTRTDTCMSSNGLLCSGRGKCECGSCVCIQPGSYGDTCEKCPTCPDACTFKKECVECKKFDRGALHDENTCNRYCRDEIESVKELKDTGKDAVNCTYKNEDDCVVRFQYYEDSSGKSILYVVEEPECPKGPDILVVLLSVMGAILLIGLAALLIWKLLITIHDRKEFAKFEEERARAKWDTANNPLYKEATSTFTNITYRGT
T1 sequence (P08514 32-887 limits assumed): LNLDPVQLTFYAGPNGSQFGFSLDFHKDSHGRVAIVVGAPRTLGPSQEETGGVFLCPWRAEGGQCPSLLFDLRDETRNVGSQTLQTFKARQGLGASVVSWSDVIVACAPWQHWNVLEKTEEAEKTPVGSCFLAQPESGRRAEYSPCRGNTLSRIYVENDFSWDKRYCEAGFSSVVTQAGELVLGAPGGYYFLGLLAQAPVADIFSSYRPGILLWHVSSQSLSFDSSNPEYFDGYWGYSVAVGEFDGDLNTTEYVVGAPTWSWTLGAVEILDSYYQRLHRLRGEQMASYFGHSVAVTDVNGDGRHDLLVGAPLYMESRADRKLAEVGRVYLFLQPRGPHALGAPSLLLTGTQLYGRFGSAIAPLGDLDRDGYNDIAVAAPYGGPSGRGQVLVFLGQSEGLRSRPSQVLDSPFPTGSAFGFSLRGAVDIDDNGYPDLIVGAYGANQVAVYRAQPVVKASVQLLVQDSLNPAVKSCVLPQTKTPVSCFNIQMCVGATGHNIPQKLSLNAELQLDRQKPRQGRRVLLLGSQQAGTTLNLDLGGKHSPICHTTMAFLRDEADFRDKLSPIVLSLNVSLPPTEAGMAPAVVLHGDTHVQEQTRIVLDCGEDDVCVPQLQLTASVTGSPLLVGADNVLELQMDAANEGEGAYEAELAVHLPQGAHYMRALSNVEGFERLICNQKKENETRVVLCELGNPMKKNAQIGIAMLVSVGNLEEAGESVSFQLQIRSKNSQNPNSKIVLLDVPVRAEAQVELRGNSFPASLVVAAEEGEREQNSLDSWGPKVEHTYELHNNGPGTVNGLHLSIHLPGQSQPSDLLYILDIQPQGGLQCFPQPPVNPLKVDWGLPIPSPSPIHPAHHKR
T1 sequence (P08514 891-1039 limits assumed): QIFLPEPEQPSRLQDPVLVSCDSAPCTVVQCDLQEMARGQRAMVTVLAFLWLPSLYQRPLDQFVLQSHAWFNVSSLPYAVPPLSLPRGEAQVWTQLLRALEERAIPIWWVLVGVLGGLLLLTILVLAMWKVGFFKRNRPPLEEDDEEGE

**Q.** With `N=C(N)NCCC[C@@H]1NC(=O)[C@@H](Cc2ccccc2)NC(=O)C[S+]([O-])C[C@@H](C(=O)O)NC(=O)[C@H](CC(=O)O)NC(=O)CNC1=O` (stereo partly drawn) as the molecule, how does the pIC50 [1] read?
**A.** Its pIC50 is 8.25.

**Q.** What about the pIC50 [2] of the same molecule?
**A.** Its pIC50 is 7.48.

**Q.** `N=C(N)NCCC[C@@H]1NC(=O)[C@H](Cc2ccccc2)NC(=O)C[S+]([O-])C[C@@H](C(=O)O)NC(=O)[C@H](CC(=O)O)NC(=O)CNC1=O` (stereo partly drawn) was tested. Which pIC50 [1] did it give?
**A.** Its pIC50 is 8.18.

**Q.** And the pIC50 [2]?
**A.** Its pIC50 is 7.80.

**Q.** With `CC(C)C[C@@H]1NC(=O)C[S+]([O-])C[C@@H](C(=O)O)NC(=O)[C@H](CC(=O)O)NC(=O)CNC(=O)[C@H](CCCN=C(N)N)NC1=O` (stereo partly drawn) (LRGD[Cys(O)(CH2CO)]-OH; lactam N-5) as the molecule, how does the pIC50 [1] read?
**A.** Its pIC50 is 8.41.

**Q.** And the pIC50 [2]?
**A.** The pIC50 was 7.60.

**Q.** How did the pIC50 [3] turn out when `N=C(N)NCCC[C@H](N)C(=O)NCC(=O)N[C@@H](CC(=O)O)C(=O)N[C@@H](Cc1ccccc1)C(=O)O` (H-RGDF-OH) was run?
**A.** Its pIC50 is 7.51.

**Q.** Which results are given for `N=C(N)NCCC[C@@H]1NC(=O)[C@H](CO)NC(=O)C[S+]([O-])C[C@@H](C(=O)O)NC(=O)[C@H](CC(=O)O)NC(=O)CNC1=O` (stereo partly drawn) (SRGD[Cys(O)(CH2CO)]-OH; lactam N-5)?
**A.** pIC50 [1]: 8.10; pIC50 [2]: 7.30

**Q.** `CC(C)[C@@H]1NC(=O)C[S+]([O-])C[C@@H](C(=O)O)NC(=O)[C@H](CC(=O)O)NC(=O)CNC(=O)[C@H](CCCNC(=N)N)NC1=O` (stereo partly drawn) (VRGD[Cys(O)(CH2CO)]-OH; lactam N-5) was tested. Which pIC50 [1] did it give?
**A.** The pIC50 was 8.54.

**Q.** And the pIC50 [2]?
**A.** The pIC50 was 8.35.

**Q.** Which results are given for `N=C(N)NCCC[C@@H]1NC(=O)[C@H](CCCCN)NC(=O)C[S+]([O-])C[C@@H](C(=O)O)NC(=O)[C@H](CC(=O)O)NC(=O)CNC1=O` (stereo partly drawn) (KRGD[Cys(O)(CH2CO)]-OH; lactam N-5)?
**A.** pIC50 [1]: 8.59; pIC50 [2]: 7.85

Reference: ChEMBL document CHEMBL1126061, “Cyclic RGD peptide analogues as antiplatelet antithrombotics” (J Med Chem, 1992)
